Reference: ChEMBL document CHEMBL4007509, “Structural Optimizations of Thieno[3,2-b]pyrrole Derivatives for the Development of Metabolically Stable Inhibitors of Chikungunya Virus” (J Med Chem, 2017)
Calls of active or inactive are those of the source. The calls are words filed in the database; no cut-off is given here.

Legend:
Chikungunya virus [1] = experiment: Antiviral activity against wild type Chikungunya virus IMT infected in HEK293T cells assessed as reduction in virus infection after 24 hrs by FITC immunofluorescence-based single cell quantification high content screening assay; type: functional; conditions: HEK-293T
[2] = Cytotoxicity against HEK293T cells assessed as reduction in cell viability after 24 hrs by CellTiter-Glo luminescent assay; type: cell-based, HEK-293T; conditions: human
How it was run: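 HEK 293T cell viability was measured by CellTiter-Glo luminescence after 24 h exposure to serial dilutions. Data were normalized to untreated cells (100%) and reagent background (0%). CC50, the concentration reducing viability by 50%, came from a five-parameter asymmetric fit.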

Chikungunya virus [3] = experiment: Antiviral activity against full length Gaussia princeps Gluc-tagged Chikungunya virus IMT infected in HEK293T cells assessed as reduction in virus infection after 24 hrs by Gaussia luciferase reporter gene assay; type: functional, cell-based; conditions: HEK-293T
[4] = Selectivity index, ratio of CC50 for HEK293T cells to EC50 for full length Gaussia princeps Gluc-tagged Chikungunya virus IMT; type: toxicity; conditions: human, read-out: Ratio CC50/EC50
[5] = Half life in human liver microsomes; type: ADME, microsome
How it was run: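 Compounds were incubated with human liver microsomes. Half-life = ln(2)/slope, where the slope is ln(% detected) plotted against time, using the mean of at least 3 independent experiments.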

Liver = experiment: Intrinsic clearance in human liver microsomes; type: ADME, microsome
How it was run: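 Intrinsic clearance was measured in human liver microsome incubation and expressed in μL min−1 mg−1 microsomal protein.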

[6] = Terminal half life in C57BL/6 mouse at 3 mg/kg, iv; type: ADME, organism-based; conditions: in vivo, read-out: beta t1/2 (converted)
How it was run: (§1)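 Male C57BL/6 mice received a single 3 mg/kg iv or 10 mg/kg po dose of a solution in 5% DMSO, 70% PEG400 and 25% water. Results are terminal half-life (h), plasma clearance (mL min−1 kg−1), Vss (L/kg), Tmax (h), Cmax (ng/mL) and oral bioavailability. Values are mean ± SD of three mice.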

[7] = Terminal half life in C57BL/6 mouse at 10 mg/kg, po; type: ADME, organism-based; conditions: in vivo, read-out: beta t1/2 (converted); how it was run: as §1
[8] = Plasma clearance in C57BL/6 mouse at 3 mg/kg, iv; type: ADME, organism-based; how it was run: as §1
[9] = Volume of distribution in steady state in C57BL/6 mouse at 3 mg/kg, iv; type: ADME, organism-based; conditions: in vivo, read-out: Vdss; how it was run: as §1
[10] = Tmax in C57BL/6 mouse at 10 mg/kg, po; type: ADME, organism-based; conditions: in vivo; how it was run: as §1
[11] = Cmax in C57BL/6 mouse at 10 mg/kg, po; type: ADME, organism-based; set-up: dose 10 mg/kg, route oral; conditions: in vivo; how it was run: as §1
[12] = Oral bioavailability in C57BL/6 mouse at 10 mg/kg; type: ADME, organism-based; conditions: in vivo; how it was run: as §1
[13] = Plasma concentration in C57BL/6 mouse at 3 mg/kg, iv administered as single dose measured within 1 hr post dose by HPLC-MS/MS analysis; type: ADME, organism-based
How it was run: (§2)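 Male C57BL/6 mice received a single 3 mg/kg iv or 10 mg/kg po dose in 5% DMSO/70% PEG400/25% water. Plasma was sampled at set times over 24 h and analysed by HPLC-MS/MS, with a quantification limit of 0.5 ng/mL. Values are mean ± SD of three mice.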

Chikungunya virus [14] = experiment: Antiviral activity against Chikungunya virus IMT infected in HEK 293T cells assessed as reduction in viral load measured up to 24 hrs by qRT-PCR analysis; type: functional, cell-based
[15] = Plasma concentration in C57BL/6 mouse at 10 mg/kg, po administered as single dose measured at 24 hrs by HPLC-MS/MS analysis; type: ADME, organism-based; how it was run: as §2
Chikungunya virus [16] = experiment: Antiviral activity against Chikungunya virus IMT infected in HEK 293T cells assessed as reduction in viral load at 5 uM measured up to 24 hrs by qRT-PCR analysis relative to control; type: functional
Chikungunya virus [17] = experiment: Antiviral activity against full length gluc-tagged Chikungunya virus 2008 Singapore SGP11 infected in HEK293T cells assessed as reduction in virus infection after 24 hrs by gaussia luciferase reporter gene assay; type: functional, cell-based; conditions: 2008 Singapore SGP11, HEK-293T
Chikungunya virus [18] = experiment: Antiviral activity against full length gluc-tagged Chikungunya virus 2013 Caribbean CNR20235 infected in HEK293T cells assessed as reduction in virus infection after 24 hrs by gaussia luciferase reporter gene assay; type: functional, cell-based; conditions: 2013 Caribbean CNR20235, HEK-293T
Onyong-nyong virus = experiment: Antiviral activity against O'nyong-nyong virus Chad infected in HEK293T cells assessed as reduction in virus infection after 24 hrs by FITC-based assay; type: functional, cell-based; conditions: HEK-293T
How it was run: (§3)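 This was a pan-alphavirus panel against ONNV and SINV, read by immunofluorescence-based high content screen. Serial dilutions were normalized to untreated infection (100%) and noninfected cells (0%). The EC50, the concentration inhibiting 50% infectivity, came from a five-parameter asymmetric dose-response fit.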

Sindbis virus = experiment: Antiviral activity against Sindbis virus infected in HEK293T cells assessed as reduction in virus infection after 24 hrs by FITC-based assay; type: functional, cell-based; conditions: HEK-293T; how it was run: as §3
Chikungunya virus [19] = experiment: Antiviral activity against full length gluc-tagged Chikungunya virus IMT infected in human BJ cells assessed as reduction in virus infection after 24 hrs by gaussia luciferase reporter gene assay; type: functional, cell-based
[20] = Cytotoxicity against human BJ cells assessed as reduction in cell viability after 24 hrs by CellTiter-Glo luminescent assay; type: cell-based
How it was run: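 BJ human fibroblast viability was measured by CellTiter-Glo luminescence after 24 h exposure to serial dilutions. Data were normalized to untreated cells (100%) and reagent background (0%). CC50 came from a five-parameter asymmetric fit.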

[21] = Selectivity index, ratio of CC50 for human BJ cells to EC50 for full length Gaussia princeps Gluc-tagged Chikungunya virus IMT; type: toxicity; conditions: read-out: Ratio CC50/EC50
Chikungunya virus [22] = experiment: (§4) Antiviral activity against wild type Chikungunya virus IMT infected in HEK293T cells administered 2 to 4 hrs prior to infection measured after 24 hrs post infection by FITC immunofluorescence-based single cell quantification high content screening assay; type: functional; conditions: HEK-293T
Chikungunya virus [23] = experiment: Antiviral activity against wild type Chikungunya virus IMT infected in HEK293T cells administered 2 to 12 hrs post infection measured after 24 hrs post infection by FITC immunofluorescence-based single cell quantification high content screening assay; type: functional
Chikungunya virus [24] = experiment: Antiviral activity against wild type Chikungunya virus IMT infected in HEK293T cells at 5 uM administered 2 to 12 hrs post infection measured after 24 hrs post infection by alpha virus detection based FITC immunofluorescence-based single cell quantification high content screening assay; type: functional
Chikungunya virus [25] = experiment: as §4, with “to infection followed by cels incubation in absence of compound from 0 hrs post infection onwards measured after 24 hrs by measured after” for “to infection measured after”; type: functional; conditions: HEK-293T
Chikungunya virus [26] = experiment: Antiviral activity against wild type Chikungunya virus IMT infected in HEK293T cells at 5 uM administered 2 to 4 hrs prior to infection followed by cels incubation in absence of compound from 0 hrs post infection onwards measured after 24 hrs by measured after 24 hrs post infection by FITC immunofluorescence-based single cell quantification high content screening assay; type: functional
[27] = Plasma concentration in C57BL/6 mouse at 10 mg/kg, po administered as single dose measured within 1 hr post dose by HPLC-MS/MS analysis; type: ADME, organism-based; how it was run: as §2
[28] = Plasma concentration in C57BL/6 mouse at 3 mg/kg, iv administered as single dose measured at 24 hrs by HPLC-MS/MS analysis; type: ADME, organism-based; how it was run: as §2
Chikungunya virus [29] = experiment: Antiviral activity against Chikungunya virus IMT infected in HEK 293T cells assessed as reduction in viral load measured up to 24 hrs by qRT-PCR analysis relative to control; type: functional, cell-based
Chikungunya virus [30] = experiment: Antiviral activity against wild type Chikungunya virus IMT infected in HEK293T cells administered during virus adsorption stage (0 hrs post infection) measured after 24 hrs post infection by FITC immunofluorescence-based single cell quantification high content screening assay; type: functional
Chikungunya virus [31] = experiment: Antiviral activity against Chikungunya virus IMT infected in HEK 293T cells assessed as reduction in viral load at 10 uM measured up to 24 hrs by qRT-PCR analysis relative to control; type: functional
Chikungunya virus [32] = experiment: Antiviral activity against Chikungunya virus IMT infected in HEK 293T cells assessed as reduction in viral load at 25 uM measured up to 24 hrs by qRT-PCR analysis relative to control; type: functional

Row | SMILES | EC50 (Chikungunya virus [1]) | CC50 at 24 h [2] | EC50 (Chikungunya virus [3]) | selectivity ratio [4] | half-life [5] | CLH (Liver) | half-life [6] | half-life [7] | clearance [8] | Vd [9] | Tmax [10] | Cmax [11] | bioavailability [12] | concentration at 1 h [13] | inhibition (Chikungunya virus [14]) | concentration at 24 h [15] | fold change (FC) (Chikungunya virus [16]) | concentration at 1 h [27] | concentration at 24 h [28] | Activity (Chikungunya virus [29]) | also measured
1 | CCCNC(=O)C1CCN(C(=O)c2cc3sc(-c4ccccc4)cc3n2Cc2ccc(OC)cc2)CC1 | 4.03 µM | > 100 µM | 3.3 µM | > 20 | 44.2 min | 31.4 µL/min | 124 min | 142 min | 18.6 mL/min/kg | 2.45 L/kg | 40 min | 720 ng/mL | 22% | 2 µM | Dose-dependent effect | < 0.5 ng/mL | >50 | 2 µM | < 0.5 ng/mL | Dose-dependent effect | EC50 (Chikungunya virus [17]): 2.26 µM; EC50 (Chikungunya virus [18]): 2.18 µM; EC50 (Onyong-nyong virus): 3.24 µM; EC50 (Sindbis virus): 1.65 µM; EC50 (Chikungunya virus [19]): 5.07 µM; CC50 at 24 h [20]: > 100 µM; selectivity ratio [21]: > 20; EC50 (Chikungunya virus [22]): 2.5 µM; Activity (Chikungunya virus [23]): Active; Activity (Chikungunya virus [24]): inactive; EC50 (Chikungunya virus [25]): 14 to 15 µM; Activity (Chikungunya virus [26]): inactive; Activity (Chikungunya virus [30]): Active
2 | CCCNC(=O)[C@@H]1C[C@H]2CCC[C@@H](C1)[C@@H]2NC(=O)c1cc2sc(Br)nc2n1Cc1ccc(OC)cc1 | 12.6 µM | > 100 µM | 7.23 µM | > 14 | 52 min | 26.7 µL/min | 65.4 min | 83.4 min | 5.68 mL/min/kg | 0.337 L/kg | 20 min | 6700 ng/mL | 39.1% | 17 µM | Dose-dependent effect | < 0.5 ng/mL | <=5 | 17 µM | < 0.5 ng/mL | Dose-dependent effect | fold change (FC) (Chikungunya virus [31]): <=5; fold change (FC) (Chikungunya virus [32]): <=5
